From ChEMBL document CHEMBL1821725, “Synthesis and biological evaluation of 2',4'- and 3',4'-bridged nucleoside analogues” (Bioorg Med Chem, 2011) come the findings set out here.

Values after ≈ are worked out from the molar mass of the structure shown. Active and inactive are the calls of the source.

The test system of data set [1] is Escherichia coli. The data set can be described thus: Antibacterial activity against Escherichia coli MG1655 at 64 uM after 24 hrs by micro-broth dilution method. Particulars: K-12 substr. MG1655. The class given is functional. The gist of the method: (§1)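 CLSI broth microdilution. Compounds serially diluted in cation-adjusted Mueller Hinton broth. Inoculum from fresh overnight MHA plate scrape, adjusted to 1 × 10^7 CFU/ml, 5 μL added per well. Incubated at 37 °C for 24 h. MIC = lowest concentration with no visible growth; median of at least three independent replicates. Highest concentration tested 64 μM.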
(Broth dilution looks for growth in wells or tubes with falling amounts of substance.)

Data set [2] relates to CCRF-CEM. The data set can be described thus: Cytotoxicity against human CCRF-CEM cells after 72 hrs by MTT assay. The class given is functional, cell-based. A digest of the protocol: (§2)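 Raji and CCRF-CEM cells incubated with compounds for 72 h. Viability read by MTT reduction to formazan, optical density at 570 nm. Data analysed by one-way ANOVA. IC50 taken as concentration giving 50% growth inhibition. Highest concentration tested 10 μM.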

Data set [3] has as its system Human immunodeficiency virus 1. The data set can be described thus: Antiviral activity against HIV1 SF162 infected in human TZM-bl cells assessed as inhibition of virus neutralization after 48 hrs by luciferase assay. The data set is classed as functional, organism-based. The gist of the method: (§3)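 Single-round HIV-1 pseudoviruses made in 293T cells and titrated on TZM-bl cells. Virus giving ~1 × 10^6 RLU incubated 1 h at 37 °C with serially diluted samples. TZM-bl cells then plated at 1 × 10^5 per well for 48 h. Read-out: luciferase in cell lysate. IC50 = 50% neutralization. Highest concentration tested 100 μM.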

Data set [4] relates to Staphylococcus aureus. The data set can be described thus: Antibacterial activity against Staphylococcus aureus 8325 at 64 uM after 24 hrs by micro-broth dilution method. The class given is functional. Particulars: NCTC 8325. The gist of the method: as §1
Data set [5] relates to Human immunodeficiency virus 1. The data set can be described thus: Antiviral activity against HIV1 HxB2 infected in human TZM-bl cells assessed as inhibition of virus neutralization after 48 hrs by luciferase assay. The data set is classed as functional, organism-based. Particulars: Human immunodeficiency virus 1, HxB2, TZM-bl. A digest of the protocol: as §3
The subject of data set [6] is Raji. The data set can be described thus: Cytotoxicity against human Raji cells after 72 hrs by MTT assay. The class given is functional, cell-based. A digest of the protocol:
as §2
Background: Formazan colour is commonly taken as a measure of viable cells.

Data set [7] can be described thus: Cytotoxicity against human TZM-bl cells at 33 uM after 48 hrs. The class given is cell-based.
Data set [8] concerns Raji. The data set can be described thus: Cytotoxicity against human Raji cells at 10 uM after 72 hrs by MTT assay. The data set is classed as functional, cell-based. The gist of the method:
as §2

Data set [9] has as its system CCRF-CEM. The data set can be described thus: Cytotoxicity against human CCRF-CEM cells at 10 uM after 72 hrs by MTT assay. The class given is functional, cell-based. The gist of the method:
as §2

Data set [10] has as its system Human immunodeficiency virus 1. The data set can be described thus: Antiviral activity against HIV1 LAI. Particulars: Human immunodeficiency virus 1, LAI. The data set is classed as functional, organism-based.
Data set [11] is described as follows: Cytotoxicity against human MT4 cells. The data set is classed as cell-based.
The test system of data set [12] is Human immunodeficiency virus 1. The data set can be described thus: Antiviral activity against HIV1 SF162 infected in human TZM-bl cells assessed as inhibition of virus neutralization at 100 uM after 48 hrs by luciferase assay. The class given is functional, organism-based. The gist of the method:
as §3

The test system of data set [13] is Human immunodeficiency virus 1. The data set can be described thus: Antiviral activity against HIV1 HxB2 infected in human TZM-bl cells assessed as inhibition of virus neutralization at 100 uM after 48 hrs by luciferase assay. The data set is classed as functional, organism-based. The gist of the method:
as §3

Data set [14] concerns Staphylococcus aureus. The data set can be described thus: Antibacterial activity against Staphylococcus aureus 8325 after 24 hrs by micro-broth dilution method. Particulars: NCTC 8325, 24 h. The data set is classed as functional. The gist of the method: as §1
The subject of data set [15] is Escherichia coli. The data set can be described thus: Antibacterial activity against Escherichia coli MG1655 after 24 hrs by micro-broth dilution method. The data set is classed as functional. Particulars: K-12 substr. MG1655, 24 h. A digest of the protocol: as §1
The test system of data set [16] is Human immunodeficiency virus. The data set can be described thus: Antiviral activity against HIV. The data set is classed as functional. The conditions noted are these: Human immunodeficiency virus 1; read-out: ED50 (the source's name).
Setting [17] is: Human immunodeficiency virus 1, SF162, TZM-bl, 48 h, read-out: IC50.

By IC50 is commonly meant the concentration needed to halve the response being measured. With `C=CCc1nc(/C=C/C)c2ncn([C@@H]3O[C@@]4(CO)CO[C@@H]3[C@@H]4OCc3ccccc3)c2n1`, the inhibition entry with Escherichia coli [1] and in the data set on Staphylococcus aureus [4] was “inactive” throughout. Besides, the IC50 is 7600 nM in the data set with CCRF-CEM [2], “Not Active” in [3] (tzm-bl), 2400 nM in [5] and 5800 nM in the data set with Raji [6]. Moreover, in data set [7], the Activity result is recorded as “Toxic”.

Take `OC[C@@]12CO[C@@H]([C@H](n3cnc4c(NCc5ccccc5)nc(Cl)nc43)O1)[C@@H]2OCc1ccccc1`: the inhibition entry in the data set on Escherichia coli [1] and with Staphylococcus aureus [4] was “inactive” in each case. For the same compound, the results for the IC50 in data set [3] (setting [17]) and in data set [5] were 7000 nM and 2400 nM, respectively. The “growth inhibition (GI)” value with Raji [8] and in the data set with CCRF-CEM [9] was “inactive” each time.

Compound `Cc1cn([C@@H]2C=CC3(CO)C[C@@H]23)c(=O)[nH]c1=O` (single isomer, unassigned) returned an EC50 in data set [10] of 28800 nM.

One may read the CC50 as the concentration at which the toxic effect on the cells reaches its halfway point. A high value points to better tolerance by the cells. On to `Cc1cn([C@H]2C[C@@H]3COC[C@]3(CO)O2)c(=O)[nH]c1=O`, for which the midpoint of cytotoxicity in [11], the CC50, lay at 0.54 µg/mL (≈ 2.01 µM).

On to `O=C(c1ccccc1)N(C(=O)c1ccccc1)c1nc(N(C(=O)c2ccccc2)C(=O)c2ccccc2)c2ncn([C@@H]3O[C@@]4(CO)CO[C@@H]3[C@@H]4OCc3ccccc3)c2n1`, for which the inhibition result (in the data set with Escherichia coli [1]; in [12]; with Staphylococcus aureus [4]; in [13]) was “inactive” in each case. Besides, the IC50 came to 360 nM in the data set on CCRF-CEM [2] and 250 nM in the data set on Raji [6].

As usually defined, the MIC is the smallest concentration in the dilution series that meets the test's criterion for growth inhibition. A low value points to a more susceptible organism. With `CN(Cc1ccccc1)c1nc(Cl)nc2c1ncn2[C@@H]1O[C@@]2(CO)CO[C@@H]1[C@@H]2O`, the minimal inhibitory concentration (MIC) amounted to 8 µM (≈ 3.34 µg/mL) against Staphylococcus aureus [14] and 16 µM (≈ 6.69 µg/mL) in the data set on Escherichia coli [15]. Further, the 50% inhibitory concentration (IC50) in [3] (setting [17]) came to 27900 nM; in data set [5] it was 24900 nM. The “growth inhibition (GI)” value in the data set with Raji [8] and in the data set with CCRF-CEM [9] was “inactive” each time.

Turning to `Nc1nc(Cl)nc2c1ncn2[C@H]1C[C@H](O)[C@@H](CO)O1` [CLADRIBINE], the figures for the IC50 in the data set on CCRF-CEM [2] and with Raji [6] were 0.5 nM and 9 nM, respectively.

For `Cc1cn([C@@H]2O[C@@]3(CO)COC[C@H]3[C@H]2O)c(=O)[nH]c1=O`, half-maximal cytotoxicity in data set [11] (CC50) was put at 0.54 µg/mL (≈ 1.9 µM).

On to `Cc1cn([C@@H]2O[C@@]3(CO)CO[C@H]3[C@H]2O)c(=O)[nH]c1=O`, for which the EC50 in [16] turned out to be 140 nM.

For the compound `Cc1cn([C@H]2C[C@H](N=[N+]=[N-])[C@@H](CO)O2)c(=O)[nH]c1=O` [ZIDOVUDINE], the EC50 in [16] was 1 nM. Further, the values for the IC50 in [3] (setting [17]) and in data set [5] were 78 nM and 37 nM, respectively.

Regarding `CCNc1nc(N)c2ncn([C@@H]3O[C@@]4(CO)CO[C@@H]3[C@@H]4OCc3ccccc3)c2n1`, the inhibition result (with Escherichia coli [1]; in the data set with Staphylococcus aureus [4]; in data set [13]) was “inactive” throughout. For the same compound, in data set [3] (setting [17]), the concentration for half-maximal inhibition (IC50) stood at 60000 nM. Further, the “growth inhibition (GI)” value with Raji [8] and in the data set with CCRF-CEM [9] was “inactive” in each case.

For the compound `CCCCNc1nc(N)c2ncn([C@@H]3O[C@@]4(CO)CO[C@@H]3[C@@H]4OCc3ccccc3)c2n1`, the inhibition result in the data set with Escherichia coli [1] and with Staphylococcus aureus [4] was “inactive” each time. Besides, the values for the IC50 in data set [3] (setting [17]) and in data set [5] were 68000 nM and 28000 nM, respectively. Also, the “growth inhibition (GI)” value with Raji [8] and in the data set on CCRF-CEM [9] was “inactive” each time.
